Results reported in ChEMBL document CHEMBL2429825, “Structure-activity studies of divin: an inhibitor of bacterial cell division” (ACS Med Chem Lett, 2013).
Converted amounts (≈) assume the structure as drawn. The source made the active and inactive calls. The calls are words filed in the database; no cut-off is given here.

What was measured:
Escherichia coli = test: Antimicrobial activity against tolc-defecient Escherichia coli BW25113 after 17 hrs by two-fold serial dilution technique; type: functional; conditions: BW25113, 17 h
Outline: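 MIC by serial dilution following a CLSI protocol. E. coli BW25113 ΔtolC was grown in M8 medium.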

Caulobacter vibrioides [1] = test: Antimicrobial activity against Caulobacter crescentus CB15N after 17 hrs by two-fold serial dilution technique; type: functional
Caulobacter vibrioides [2] = test: Antimicrobial activity against Caulobacter crescentus CB15N assessed as cell division arrest after the initiation of midcell constriction at MIC after 17 hrs by phase contrast microscopy; type: functional, organism-based
Outline: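 C. crescentus CB15N cells were incubated with compound for 17 h, then imaged to score cell-division phenotype at the midcell constriction stage.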

[3] = Solubility of the compound by light scattering fluorescence spectrophotometry; type: physicochemical
Outline: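 Solubility was measured in M8 medium containing 2% DMSO by a light-scattering assay.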

Caulobacter vibrioides [4] = test: Bacteristatic activity against Caulobacter crescentus CB15N assessed as inhibition of cell growth at 2.5 to 20 uM by plate reader analysis; type: functional, organism-based
Shigella boydii = test: Antimicrobial activity against clinical isolates of Shigella boydii by serial dilution technique; type: functional
Outline: (§1)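 Clinical pathogenic isolates were tested for growth inhibition in M8 medium.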

Acinetobacter baumannii = test: Antimicrobial activity against clinical isolates of Acinetobacter baumannii by serial dilution technique; type: functional; outline: as §1
Salmonella typhimurium = test: Antimicrobial activity against clinical isolates of Salmonella typhimurium by serial dilution technique; type: functional, Salmonella enterica subsp. enterica serovar Typhimurium; conditions: Salmonella enterica; outline: as §1
Klebsiella pneumoniae = test: Antimicrobial activity against clinical isolates of Klebsiella pneumoniae by serial dilution technique; type: functional; outline: as §1
Klebsiella aerogenes = test: Antimicrobial activity against clinical isolates of Enterobacter aerogenes by serial dilution technique; type: functional; outline: as §1
Morganella morganii = test: Antimicrobial activity against clinical isolates of Morganella morganii by serial dilution technique; type: functional; outline: as §1
Vibrio cholerae = test: Antimicrobial activity against clinical isolates of Vibrio cholerae by serial dilution technique; type: functional

Compound | MIC (Escherichia coli) [µM] | MIC (Caulobacter vibrioides [1]) [µM] | Activity (Caulobacter vibrioides [2]) | solubility kinetic [3] [µM] | other results
Cc1nc2ccccc2n1CCC(=O)N/N=C/c1ccccc1F | > 50 | > 20 |  |  | 
Cc1nc2ccncc2n1CCC(=O)N/N=C/c1c(O)ccc2ccccc12 | 25 (≈ 9.34 µg/mL) | 10 (≈ 3.73 µg/mL) |  |  | 
Cc1nc2cc(Cl)ccc2n1CCC(=O)N/N=C/c1c(O)ccc2ccccc12 | 7.5 (≈ 3.05 µg/mL) | 5 (≈ 2.03 µg/mL) | Active | 210 (≈ 85.4 µg/mL) | Activity (Caulobacter vibrioides [4]): Active
C=CCOc1ccc2ccccc2c1/C=N/NC(=O)CCn1c(C)nc2ccccc21 | > 50 | > 20 |  |  | 
Cc1nc2ccccc2n1CCCC(=O)N/N=C/c1c(O)ccc2ccccc12 | 10 (≈ 3.86 µg/mL) | 5 (≈ 1.93 µg/mL) | Active | 120 (≈ 46.4 µg/mL) | 
O=C(CCn1cnc2ccccc21)N/N=C/c1c(O)ccc2ccccc12 | 12.5 (≈ 4.48 µg/mL) | 7.5 (≈ 2.69 µg/mL) | Active | 30 (≈ 10.8 µg/mL) | 
Cc1nc2ccccc2n1CCC(=O)N/N=C/c1c(O)ccc2cc(O)ccc12 | 12.5 (≈ 4.86 µg/mL) | 5 (≈ 1.94 µg/mL) |  |  | 
Cc1nc2cnccc2n1CCC(=O)N/N=C/c1c(O)ccc2ccccc12 | 12.5 (≈ 4.67 µg/mL) | 5 (≈ 1.87 µg/mL) | Active | 90 (≈ 33.6 µg/mL) | 
[N-]=[N+]=NCc1nc2ccccc2n1CCC(=O)N/N=C/c1c(O)ccc2ccccc12 | 12.5 (≈ 5.17 µg/mL) | 5 (≈ 2.07 µg/mL) | Active | 20 (≈ 8.27 µg/mL) | 
Cc1nc2ccccc2n1CCC(=O)N/N=C/c1ccccc1O | 50 (≈ 16.1 µg/mL) | 15 (≈ 4.84 µg/mL) |  |  | 
CN(C)Cc1nc2ccccc2n1CCC(=O)N/N=C/c1c(O)ccc2ccccc12 | 12.5 (≈ 5.19 µg/mL) | 5 (≈ 2.08 µg/mL) |  | 90 (≈ 37.4 µg/mL) | 
Cc1nc2ccccc2n1CCC(=O)N/N=C/c1ccc(F)c2ccccc12 | > 50 | > 20 |  |  | 
O=C(CCn1c(C(F)(F)F)nc2ccccc21)N/N=C/c1c(O)ccc2ccccc12 | > 50 | 7.5 (≈ 3.2 µg/mL) |  | 30 (≈ 12.8 µg/mL) | 
C/C(=N\NC(=O)CCn1c(C)nc2ccccc21)c1c(O)ccc2ccccc12 | > 50 | > 20 |  |  | 
Cc1nc2ccccc2n1CCC(=O)NNCc1c(O)ccc2ccccc12 | 50 (≈ 18.7 µg/mL) | 40 (≈ 15 µg/mL) |  |  | 
Cc1nc2ccccc2n1CCC(=O)N/N=C/c1cccc2ccccc12 | 50 (≈ 17.8 µg/mL) | > 20 |  |  | 
COc1ccc2ccccc2c1/C=N/NC(=O)CCn1c(C(F)(F)F)nc2ccccc21 | > 50 | > 20 |  |  | 
COc1ccc2ccccc2c1/C=N/NC(=O)CCn1c(C)nc2ccccc21 | > 50 | > 20 |  |  | 
CC(=O)Oc1ccc2ccccc2c1/C=N/N(C(C)=O)C(=O)CCn1c(C)nc2ccccc21 | 50 (≈ 22.8 µg/mL) | > 40 |  |  | 
Cc1nc2ccccc2n1CCC(=O)N/N=C/c1c(O)ccc2ccccc12 | 12.5 (≈ 4.66 µg/mL) | 5 (≈ 1.86 µg/mL) | Active | 20 (≈ 7.45 µg/mL) | MIC (Shigella boydii): 50 µM (≈ 18.6 µg/mL); MIC (Acinetobacter baumannii): 50 µM (≈ 18.6 µg/mL); MIC (Salmonella typhimurium): 50 µM (≈ 18.6 µg/mL); MIC (Klebsiella pneumoniae): > 50 µM; MIC (Klebsiella aerogenes): 50 µM (≈ 18.6 µg/mL); MIC (Morganella morganii): > 50 µM; MIC (Vibrio cholerae): 6 µM (≈ 2.23 µg/mL)
Cc1nc2ccccc2n1CCC(=O)N/N=C/c1ccc(N(C)C)c2ccccc12 | > 50 | > 20 |  |  | 
Cc1nc2cc(Cl)c(Cl)cc2n1CCC(=O)N/N=C/c1c(O)ccc2ccccc12 | 6.3 (≈ 2.78 µg/mL) | 3.8 (≈ 1.68 µg/mL) | Active | 90 (≈ 39.7 µg/mL) | MIC (Shigella boydii): 25 µM (≈ 11 µg/mL); Activity (Caulobacter vibrioides [4]): Active; MIC (Acinetobacter baumannii): 50 µM (≈ 22.1 µg/mL); MIC (Salmonella typhimurium): 25 µM (≈ 11 µg/mL); MIC (Klebsiella pneumoniae): 50 µM (≈ 22.1 µg/mL); MIC (Klebsiella aerogenes): 12 µM (≈ 5.3 µg/mL); MIC (Morganella morganii): > 50 µM; MIC (Vibrio cholerae): 3 µM (≈ 1.32 µg/mL)
Cc1nc2ccccc2n1CC(=O)N/N=C/c1c(O)ccc2ccccc12 | 25 (≈ 8.96 µg/mL) | 5 (≈ 1.79 µg/mL) |  | 20 (≈ 7.17 µg/mL) | 
Cc1nc2ccccc2n1CCC(=O)N/N=C/c1ccc(O)c2ccccc12 | > 50 | > 20 |  |  | 
Cc1nccn1CCC(=O)N/N=C/c1c(O)ccc2ccccc12 | 12.5 (≈ 4.03 µg/mL) | 7.5 (≈ 2.42 µg/mL) | Active | 10 (≈ 3.22 µg/mL) | 
